# Results taken from ChEMBL document CHEMBL4330069, “Boosting the efficacy of anti-MRSA β-lactam antibiotics via an easily accessible, non-cytotoxic and orally bioavailable FtsZ inhibitor” (Eur J Med Chem, 2019).
# Active and inactive are the calls of the source.
# How the values were obtained:
# [1] = tested on: Staphylococcus aureus; assay: Antibacterial activity against multidrug-resistant Staphylococcus aureus isolate 2516 by broth microdilution assay; assay type: functional
# Method in brief: (§1)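 Broth microdilution MIC per CLSI guidelines against clinical MRSA isolates, for β-lactams and test compound alone and in combination. Compounds were dissolved in DMSO. Growth was read by eye, in duplicate. FIC index = FIC(compound) + FIC(drug); synergy defined as FIC index ≤0.5.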
# [2] = tested on: Staphylococcus aureus; assay: Antibacterial activity against multidrug-resistant Staphylococcus aureus isolate 2895 by broth microdilution assay; assay type: functional; method in brief: as §1
# [3] = tested on: Staphylococcus aureus; assay: Antibacterial activity against multidrug-resistant Staphylococcus aureus isolate 254 by broth microdilution assay; assay type: functional; method in brief: as §1
# [4] = tested on: Staphylococcus aureus; assay: Antibacterial activity against multidrug-resistant Staphylococcus aureus isolate 1344 by broth microdilution assay; assay type: functional; method in brief: as §1
# [5] = tested on: Staphylococcus aureus; assay: Antibacterial activity against multidrug-resistant Staphylococcus aureus isolate 231 by broth microdilution assay; assay type: functional; method in brief: as §1
# [6] = tested on: Staphylococcus aureus; assay: Antibacterial activity against multidrug-resistant Staphylococcus aureus isolate 200 by broth microdilution assay; assay type: functional; method in brief: as §1
# [7] = tested on: Staphylococcus aureus; assay: Antibacterial activity against multidrug-resistant Staphylococcus aureus isolate 417 by broth microdilution assay; assay type: functional; method in brief: as §1
# [8] = tested on: Staphylococcus aureus; assay: Antibacterial activity against multidrug-resistant Staphylococcus aureus isolate 3332 by broth microdilution assay; assay type: functional; method in brief: as §1
# [9] = tested on: Staphylococcus aureus; assay: Antibacterial activity against multidrug-resistant Staphylococcus aureus isolate 3267 by broth microdilution assay; assay type: functional; method in brief: as §1
# [10] = tested on: Staphylococcus aureus; assay: Antibacterial activity against multidrug-resistant Staphylococcus aureus isolate 2224 by broth microdilution assay; assay type: functional; method in brief: as §1
# [11] = tested on: Staphylococcus aureus; assay: Antibacterial activity against multidrug-resistant Staphylococcus aureus isolate 85 by broth microdilution assay; assay type: functional; method in brief: as §1
# [12] = tested on: Staphylococcus aureus; assay: Antibacterial activity against multidrug-resistant Staphylococcus aureus isolate 1749 by broth microdilution assay; assay type: functional; method in brief: as §1
# [13] = tested on: Staphylococcus aureus; assay: Antibacterial activity against multidrug-resistant Staphylococcus aureus isolate 2901 by broth microdilution assay; assay type: functional; method in brief: as §1
# [14] = tested on: Staphylococcus aureus; assay: Antibacterial activity against multidrug-resistant Staphylococcus aureus isolate 3411 by broth microdilution assay; assay type: functional; method in brief: as §1
# [15] = tested on: Staphylococcus aureus; assay: Antibacterial activity against multidrug-resistant Staphylococcus aureus isolate 358 by broth microdilution assay; assay type: functional; method in brief: as §1
# [16] = tested on: Staphylococcus aureus; assay: Antibacterial activity against multidrug-resistant Staphylococcus aureus isolate 256 by broth microdilution assay; assay type: functional; method in brief: as §1
# [17] = tested on: Staphylococcus aureus; assay: Antibacterial activity against multidrug-resistant Staphylococcus aureus isolate 757 by broth microdilution assay; assay type: functional; method in brief: as §1
# [18] = tested on: Staphylococcus aureus; assay: Antibacterial activity against multidrug-resistant Staphylococcus aureus isolate 2728 by broth microdilution assay; assay type: functional; method in brief: as §1
# [19] = tested on: Staphylococcus aureus; assay: Antibacterial activity against multidrug-resistant Staphylococcus aureus isolate 2973 by broth microdilution assay; assay type: functional; method in brief: as §1
# [20] = tested on: Staphylococcus aureus; assay: Antibacterial activity against multidrug-resistant Staphylococcus aureus isolate 1717 by broth microdilution assay; assay type: functional; method in brief: as §1
# [21] = tested on: Staphylococcus aureus; assay: Antibacterial activity against multidrug-resistant Staphylococcus aureus isolate 1402 by broth microdilution assay; assay type: functional; method in brief: as §1
# [22] = tested on: Staphylococcus aureus; assay: Antibacterial activity against multidrug-resistant Staphylococcus aureus isolate 2919 by broth microdilution assay; assay type: functional; method in brief: as §1
# [23] = tested on: Staphylococcus aureus; assay: Antibacterial activity against multidrug-resistant Staphylococcus aureus isolate 2490 by broth microdilution assay; assay type: functional; method in brief: as §1
# [24] = tested on: Staphylococcus aureus; assay: Antibacterial activity against multidrug-resistant Staphylococcus aureus isolate 3580 by broth microdilution assay; assay type: functional; method in brief: as §1
# [25] = tested on: Staphylococcus aureus; assay: Antibacterial activity against multidrug-resistant Staphylococcus aureus isolate 3589 by broth microdilution assay; assay type: functional; method in brief: as §1
# [26] = tested on: Staphylococcus aureus; assay: Antibacterial activity against multidrug-resistant Staphylococcus aureus isolate 1449 by broth microdilution assay; assay type: functional; method in brief: as §1
# [27] = tested on: Staphylococcus aureus; assay: Antibacterial activity against multidrug-resistant Staphylococcus aureus isolate 1136 by broth microdilution assay; assay type: functional; method in brief: as §1
# [28] = tested on: Staphylococcus aureus; assay: Antibacterial activity against multidrug-resistant Staphylococcus aureus isolate 774 by broth microdilution assay; assay type: functional; method in brief: as §1
# [29] = tested on: Staphylococcus aureus; assay: Antibacterial activity against Staphylococcus aureus ATCC BAA-41 at […] after 24 hrs by time kill assay; assay type: functional, organism-based
# Method in brief: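 Time-kill assay. S. aureus BAA-41 was grown in CA-MH broth to mid-log phase (OD595 0.8), then diluted to 5×10^5 CFU/mL. […] Samples were taken at 0–24 h and plated on drug-free CA-MH agar for 24 h. Triplicates.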
# [30] = target: T1, Cell division protein FtsZ (Staphylococcus aureus) (UniProt P0A031); assay: Inhibition of Staphylococcus aureus N-terminal 6His-tagged FtsZ polymerization expressed in Escherichia coli BL21 (DE3) at 100 uM relative to control
# T1 sequence (whole entry): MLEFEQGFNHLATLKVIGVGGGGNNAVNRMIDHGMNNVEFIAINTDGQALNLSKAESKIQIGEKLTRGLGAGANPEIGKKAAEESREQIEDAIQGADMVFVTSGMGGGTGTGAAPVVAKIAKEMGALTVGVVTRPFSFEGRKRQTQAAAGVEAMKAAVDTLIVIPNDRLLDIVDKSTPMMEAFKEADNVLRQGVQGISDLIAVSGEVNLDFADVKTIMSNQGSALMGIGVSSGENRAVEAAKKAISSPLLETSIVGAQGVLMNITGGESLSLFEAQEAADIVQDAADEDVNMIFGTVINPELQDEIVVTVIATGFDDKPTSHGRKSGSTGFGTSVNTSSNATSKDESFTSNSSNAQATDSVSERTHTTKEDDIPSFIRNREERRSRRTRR
# Method in brief: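 Purified S. aureus FtsZ polymerization with GTP, followed as light scattering (absorbance 600 nm) over time. Compound was tested at 12.5–100 µM against a 1% DMSO vehicle, and inhibition was read at 500 s. Triplicate.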
# [31] = tested on: L929; assay: Cytotoxicity against mouse L929 cells by MTS assay; assay type: cell-based
# Method in brief: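 MTS assay on L929 mouse fibroblasts; IC50 reported as the average of three independent measurements.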
# [32] = target: T1, Cell division protein FtsZ (Staphylococcus aureus); assay: Inhibition of Staphylococcus aureus N-terminal 6His-tagged FtsZ GTPase expressed in Escherichia coli BL21 (DE3) at 30 uM relative to control
# [33] = target: T1, Cell division protein FtsZ (Staphylococcus aureus); assay: Inhibition of Staphylococcus aureus N-terminal 6His-tagged FtsZ GTPase expressed in Escherichia coli BL21 (DE3) at 50 uM relative to control
# [34] = tested on: Staphylococcus aureus; assay: Synergistic bactericidal activity against Staphylococcus aureus ATCC BAA-41 at 1 to 16 times MIC in presence of methicillin up to 24 hrs by time kill assay; assay type: functional, organism-based
# Method in brief: (§2)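 Colony of strain grown 16 h in CA-MH broth at 37 °C with shaking, diluted 100-fold and grown to mid-log (OD595 0.8), then set at 5×10^5 CFU/mL. […] Sampled at 0, 2.5, 5, 7.5, 21, 24 h, diluted and plated on drug-free CA-MH agar, 24 h at 37 °C; triplicates.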
# [35] = Selective index, ratio of IC50 for mouse L929 cells to MIC for Staphylococcus aureus ATCC 29213
# Method in brief: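 Selectivity index calculated as L929 IC50 (μM) divided by S. aureus MIC (μM).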
# [36] = tested on: Staphylococcus aureus; assay: Antibacterial activity against Staphylococcus aureus ATCC 29213 by broth microdilution assay; assay type: functional
# Method in brief: (§3)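 Broth microdilution per CLSI guidelines; compounds dissolved in DMSO; single agents tested; growth inhibition read by eye; run in duplicate (table footnote states at least triplicates).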
# [37] = tested on: Staphylococcus aureus; assay: Bactericidal activity against Staphylococcus aureus ATCC BAA-41 assessed as log reduction in bacterial growth at 2 to 4 times MIC up to 7 hrs by time kill assay; assay type: functional
# Method in brief: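 Mid-log S. aureus BAA-41 culture (OD595 0.8) diluted to 5×10^5 CFU/mL in CA-MH broth. […] Incubated at 37 °C with shaking at 250 rpm, sampled at 0, 2.5, 5, 7.5, 21 and 24 h, and plated on drug-free CA-MH agar for 24 h at 37 °C to count viable cells; triplicates.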
# [38] = tested on: Escherichia coli; assay: Antibacterial activity against Escherichia coli ATCC 25922 by broth microdilution assay; assay type: functional; method in brief: as §3
# [39] = target: T1, Cell division protein FtsZ (Staphylococcus aureus); assay: Inhibition of Staphylococcus aureus N-terminal 6His-tagged FtsZ GTPase expressed in Escherichia coli BL21 (DE3) at 100 uM relative to control
# [40] = tested on: Staphylococcus aureus; assay: Synergistic antibacterial activity against Staphylococcus aureus ATCC BAA-41 at 1 to 16 times MIC in presence of methicillin after 21 hrs by time kill assay; assay type: functional, organism-based; method in brief: as §2
structure (smiles),measurement,setting,value
Cc1onc(-c2ccccc2Cl)c1C(=O)N[C@@H]1C(=O)N2[C@@H]1SC(C)(C)[C@@H]2C(=O)O [CLOXACILLIN],MIC,[1],16 µg/mL
same,MIC,[2],8 µg/mL
same,MIC,[3],32 µg/mL
same,MIC,[4],16 µg/mL
same,MIC,[5],64 µg/mL
same,MIC,[6],1 µg/mL
same,MIC,[7],64 µg/mL
same,MIC,[8],8 µg/mL
same,MIC,[9],4 µg/mL
same,MIC,[10],8 µg/mL
same,MIC,[11],0.5 µg/mL
same,MIC,[12],0.5 µg/mL
same,MIC,[13],2 µg/mL
same,MIC,[14],32 µg/mL
same,MIC,[15],1 µg/mL
same,MIC,[16],8 µg/mL
same,MIC,[17],8 µg/mL
same,MIC,[18],1 µg/mL
same,MIC,[19],16 µg/mL
same,MIC,[20],0.5 µg/mL
same,MIC,[21],2 µg/mL
same,MIC,[22],4 µg/mL
same,MIC,[23],2 µg/mL
same,MIC,[24],2 µg/mL
same,MIC,[25],32 µg/mL
same,MIC,[26],1 µg/mL
same,MIC,[27],8 µg/mL
same,MIC,[28],2 µg/mL
NC(=O)c1c(F)ccc(OCc2nc3cc(Cl)cnc3s2)c1F,Activity,[29],Active
same,inhibition,[30],Active
same,IC50,[31],> 100 µM
same,inhibition,[32],-47%
same,inhibition,[33],-29%
same,Activity,[34],Active
same,Selectivity Index,[35],>63
same,MIC,[36],1.6 µM
same,log(activity),[37],> 4
same,MIC,[38],> 64 µg/mL
same,inhibition,[39],-15%
same,Activity,[40],Active
